Calls of active or inactive are those of the source. The rule behind the calls is not given here.
How the values were obtained:
[1] = Half life in mouse hepatic microsomes at 1 uM in presence of NADPH by LC-MS/MS method; assay type: ADME, Microsome; conditions: liver microsomes
Outline: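 Compound incubated with mouse liver microsomes; half-life (T1/2, min) of the compound reported as a measure of metabolic stability.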

dengue virus type 2 [2] = assay: Antiviral activity against Dengue virus serotype 2 strain New Guinea C infected in HuH7 cells assessed as reduction in log-fold change by measuring focus forming unit at 10 uM measured at 24 hrs post infection by focus forming assay relative to control; assay type: functional, Thailand/NGS-C/1944
Outline: (§1)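 DENV2-infected Huh7 cells treated with compound at 2 or 10 μM. Infectious virus secreted into culture supernatants at 24 h post-infection/treatment was titred by focus-forming assay. Result expressed as log-fold change relative to DMSO treatment.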

dengue virus type 2 [3] = assay: Antiviral activity against Dengue virus serotype 2 replicon harboring GVD mutant infected in HuH7 cells assessed as reduction in viral RNA translation at 10 uM measured at 6 hrs post infection by luciferase reporter gene assay relative to control; assay type: functional; design: scale not given: the % may be the effect or the level left
Outline: (§2)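 Huh7 cells transfected with in vitro-transcribed nonreplicative DENV2(GVD) reporter replicon RNA, then treated immediately with compound at 2 or 10 μM. Intracellular firefly luciferase activity read 6 h post-transfection as a measure of RNA translation and expressed relative to DMSO-treated samples. Mean ± SD of experimental duplicates, n = 3 repeats.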

dengue virus type 2 [4] = assay: Antiviral activity against Dengue virus serotype 2 strain New Guinea C infected in HuH7 cells assessed as reduction in log-fold change by measuring focus forming unit at 2 uM measured at 24 hrs post infection by focus forming assay relative to control; assay type: functional, Thailand/NGS-C/1944; outline: as §1
dengue virus type 2 [5] = assay: Antiviral activity against Dengue virus serotype 2 replicon harboring GVD mutant infected in HuH7 cells assessed as reduction in viral RNA translation at 2 uM measured at 6 hrs post infection by luciferase reporter gene assay relative to control; assay type: functional; design: scale not given: the % may be the effect or the level left; outline: as §2
[6] = Cytotoxicity against human HuH7 cells measured after 24 hrs by CellTiter-Glo luminescent cell viability assay; assay type: cell-based, Huh-7
Outline: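 DENV2-infected Huh7 cells treated across a concentration range; cell viability read 24 h later. CC50 (50% cytotoxicity) derived by non-linear regression; mean ± SD of experimental duplicates, n ≥ 2 repeats.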

dengue virus type 2 [7] = assay: Antiviral activity against Dengue virus serotype 2 strain New Guinea C infected in HuH7 cells at […] to 10 uM measured at 24 hrs post infection by focus forming assay; assay type: functional, cell-based; conditions: Thailand/NGS-C/1944
Outline: (§3)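 Huh7 cells infected with DENV2, then treated with compound; screened at 2 and 10 μM. Infectious virus secreted into supernatant at 24 h post-infection/treatment titrated by focus-forming assay; expressed as log-fold change relative to DMSO. IC90 (1-log10 drop in infectious progeny) from concentration range by non-linear regression; mean ± SD of experimental duplicates, n ≥ 2 repeats.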

dengue virus type 2 [8] = assay: Antiviral activity against Dengue virus serotype 2 strain New Guinea C infected in HuH7 cells at < 10 uM measured at 24 hrs post infection by focus forming assay; assay type: functional, cell-based; conditions: Thailand/NGS-C/1944; outline: as §3
Vero = assay: Antiviral activity against Respiratory syncytial virus A2 infected in Vero cells at 2.5 uM pretreated for 7 days followed by viral infection by crystal violet staining based plaque formation assay; assay type: functional, cell-based; conditions: Human respiratory syncytial virus A2
Kunjin virus = assay: Antiviral activity against West Nile virus Kunjin infected in HuH7 cells at 2 uM measured at 24 hrs post infection by crystal violet staining based plaque formation assay; assay type: functional, cell-based
Outline: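 Huh7 cells infected with West Nile virus, then treated with 2 μM for 24 h. Infectious virus released to supernatants quantified by plaque assay and plotted relative to DMSO-treated samples; mean ± SD of experimental duplicates, n ≥ 2 repeats.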

dengue virus type 2 [9] = assay: Antiviral activity against Dengue virus serotype 2 strain New Guinea C infected in HuH7 cells measured at 24 hrs post infection by focus forming assay; assay type: functional; conditions: Thailand/NGS-C/1944, Huh-7, 24 h
Outline: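 Huh7 cells infected with DENV2, then treated with a range of compound concentrations. Viral yield measured 24 h later by titration of infectious particles in supernatants; in parallel, cell viability measured. IC90 (1-log10 reduction in infectious progeny) and CC50 derived by non-linear regression. Mean ± SD of experimental duplicates, n ≥ 2 repeats.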

[10] = test system: Vesicular stomatitis Indiana virus; assay: Antiviral activity against Vesicular stomatitis virus Indiana infected in Vero cells at 4 uM measured at 6 hrs post infection by crystal violet staining based plaque formation assay; assay type: functional, cell-based
Outline: (§4)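 Vero cells infected with poliovirus or VSV, then treated with 4 μM compound for 12 h (poliovirus) or 6 h (VSV). Infectious virus released to supernatants quantified by plaque-forming assay, plotted relative to DMSO-treated samples. Mean ± SD of experimental duplicates, n ≥ 2 repeats.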

Enterovirus C = assay: Antiviral activity against Polio virus Chat infected in Vero cells at 4 uM measured at 12 hrs post infection by crystal violet staining based plaque formation assay; assay type: functional, cell-based; outline: as §4

Compound | half-life at 1 µM [1] [min] | Activity (dengue virus type 2 [2]) [log10FFU/ml] | Activity (dengue virus type 2 [3]) [%] | Activity (dengue virus type 2 [4]) [log10FFU/ml] | Activity (dengue virus type 2 [5]) [%] | CC50 at 24 h [6] [µM] | Activity (dengue virus type 2 [7]) | Activity (dengue virus type 2 [8]) | Activity (Vero) | Activity (Kunjin virus) | IC90 (dengue virus type 2 [9]) [µM] | Activity [10] | Activity (Enterovirus C)
C=CC(=O)Nc1cc(-n2c(=O)ccc3cnc4ccc(-c5ccc6c(c5)OCO6)cc4c32)ccc1C | 2.7 | 4 | 94 | 2.8 | 32 | 46 |  |  |  |  |  |  | 
C=CC(=O)Nc1cc(-n2c(=O)ccc3cnc4ccc(-c5cnn(C)c5)cc4c32)ccc1C | 4.1 | 4 | 34 | 1 | 40 | > 160 |  |  |  |  |  |  | 
C=CC(=O)Nc1cc(-n2c(=O)ccc3cnc4ccc(N5CCOCC5)cc4c32)ccc1C | 9 | 1.2 | 23 | 0.1 | 0 | 103 |  |  |  |  |  |  | 
C=CC(=O)Nc1cc(-n2c(=O)ccc3cnc4ccc(-c5ccc(NS(C)(=O)=O)cc5)cc4c32)ccc1C |  |  |  |  |  |  | inactive |  |  |  |  |  | 
Cc1ccc(-n2c(=O)ccc3ccc4ccc(-c5ccc6ccncc6c5)cc4c32)cc1NC(=O)/C=C/CN(C)C | 6.3 | 4 | 66 | 3.3 | 17 | 21 |  |  |  |  |  |  | 
Cc1c(NC(=O)c2ccc(C(C)(C)C)cc2)cccc1-c1cn(C)c(=O)c(Nc2ccc(C(=O)N3CCOCC3)cc2)n1 |  |  |  |  |  |  | inactive |  |  |  |  |  | 
C=CC(=O)Nc1cc(-n2c(=O)ccc3cnc4ccc(-c5cnc6ccccc6c5)cc4c32)ccc1C | 1.3 | 4 | 95 | 2.7 | 82 | > 160 |  |  |  |  |  |  | 
CCC(=O)N1CCc2ccc(-n3c(=O)ccc4cnc5ccc(-c6cnn(C)c6)cc5c43)cc21 |  |  |  |  |  |  |  | inactive |  |  |  |  | 
C=CC(=O)Nc1cc(-n2c(=O)ccc3cnc4ccc(-c5ccc(N)nc5)cc4c32)ccc1C | 6.4 | 4 | 75 | 0.8 | 44 | 75 |  |  |  |  |  |  | 
C=CC(=O)Nc1cc(-n2c(=O)ccc3ccc4ccc(-c5ccc6ccncc6c5)cc4c32)ccc1C | 9 | 4 | 94 | 1.9 | 82 | 75 |  |  |  |  |  |  | 
C=CC(=O)Nc1cc(-n2c(=O)ccc3cnc4ccc(-c5cnn(C)c5)cc4c32)ccc1OCCNC(C)=O |  | 4 | 90 | 1.1 | 39 | 99 |  |  |  |  |  |  | 
C=CC(=O)Nc1cc(-n2c(=O)ccc3cnc4ccc(-c5cnn(C)c5)cc4c32)ccc1F | 4.5 | 4 | 99 | 4 | 97 | 105 |  |  |  |  |  |  | 
C=CC(=O)Nc1cc(-n2c(=O)ccc3cnc4ccc(-c5cnn(C)c5)cc4c32)ccc1C(=O)O |  | 0 | 19 | 0 | 3 | > 160 |  |  |  |  |  |  | 
C=CC(=O)N1CCc2ccc(-n3c(=O)n(C)c4cnc5ccc(-c6ccc7ccncc7c6)cc5c43)cc21 | 2 | 4 | 98 | 2 | 77 | 126 |  |  |  |  |  |  | 
C=CC(=O)Nc1cc(-n2c(=O)ccc3cnc4ccc(N5CCN(c6ccccc6)CC5)cc4c32)ccc1C | 5 | 0 | 2 | 0.1 | 0 | 44 |  |  |  |  |  |  | 
C=CC(=O)N1CCc2ccc(-n3c(=O)ccc4cnc5ccc(-c6ccc(S(=O)(=O)NC(C)(C)C)cc6)cc5c43)cc21 | 2.3 | 1.9 | 100 | 0 | 81 | 13 |  |  |  |  |  |  | 
C=CC(=O)Nc1cc(-n2c3c(ccc2=O)CCc2ccc(-c4cnn(C)c4)cc2-3)ccc1C |  | 1 | 60 | 0.5 | 49 | > 160 |  |  |  |  |  |  | 
C=CC(=O)Nc1cc(-n2c3c(ccc2=O)CCc2ccc(-c4ccc5ccncc5c4)cc2-3)ccc1C |  | 0.1 | 88 | 0.5 | 77 | > 160 |  |  |  |  |  |  | 
C=CC(=O)Nc1cc(-n2c(=O)ccc3cnc4ccc(-c5cn[nH]c5)cc4c32)ccc1C | 6.5 | 4 | 76 | 0.8 | 29 | 77 |  |  |  |  |  |  | 
C=CC(=O)Nc1cc(-n2c(=O)ccc3ccc4ccc(-c5cn[nH]c5)cc4c32)ccc1C | 4 | 4 | 79 | 2 | 39 | 29 |  |  |  |  |  |  | 
C=CC(=O)N1CCc2ccc(-n3c(=O)n(C)c4cnc5ccc(-c6cnn(C)c6)cc5c43)cc21 | 2 | 4 | 99 | 2.5 | 94 | 79 |  |  |  |  |  |  | 
C=CC(=O)Nc1cc(-n2c(=O)ccc3ccc4ccc(-c5cnn(C)c5)cc4c32)ccc1C | 4 | 4 | 95 | 4 | 76 | > 160 |  |  |  |  |  |  | 
C=CC(=O)Nc1cc(-n2c(=O)ccc3cnc4ccc(Nc5cnn(C)c5)cc4c32)ccc1C | 7.9 | 0.4 | 24 | 0 | 23 | 107 |  |  |  |  |  |  | 
C=CC(=O)N1CCc2ccc(N3C(=O)NCc4cnc5ccc(-c6cnn(C)c6)cc5c43)cc21 | 2 | 0.8 | 53 | 0.1 | 49 | 68 |  |  |  |  |  |  | 
C=CC(=O)N1CCc2ccc(-n3c(=O)ccc4cnc5ccc(-c6cnn(C)c6)cc5c43)cc21 | 1.2 | 4 | 98 | 4 | 94 | 67 to 68 |  |  | Active | Active | 0.343 | Active | Active
C=CC(=O)Nc1cc(-n2c(=O)ccc3cnc4ccc(-c5cnn(C)c5)cc4c32)ccc1C(=O)N(C)C |  | 4 | 93 | 2 | 4 | 83 |  |  |  |  |  |  | 
C=CC(=O)N1CCC[C@@H](n2nc(-c3ccc(Oc4ccccc4)cc3)c3c(N)ncnc32)C1 |  |  |  |  |  |  | inactive |  |  |  |  |  | 

Reference: ChEMBL document CHEMBL4041550, “Structure-Activity Relationship Study of QL47: A Broad-Spectrum Antiviral Agent” (ACS Med Chem Lett, 2017)
